The test system of data set [1] is Staphylococcus aureus. The experiment in a line: Antibacterial activity against methicillin-resistant Staphylococcus aureus ATCC 33591 after 20 hrs by broth microdilution method. Type of data set: functional. The settings on record: ATCC 33591, 20 h. A digest of the protocol:
(§1)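 ATCC strains grown on Müller-Hinton agar 37 °C 24 h, then in Müller-Hinton broth 37 °C 24 h. MIC by two-fold serial broth microdilution, 0.01 to 128 μg/mL; samples dissolved in 5% DMSO in water, final DMSO below 0.5% in all wells, duplicate. Mid-log cells at initial A600 0.001; read after 20 h at 37 °C with gentle shaking. Methicillin control included.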
A general note: Broth dilution looks for growth in wells or tubes with falling amounts of substance.

Data set [2] relates to Staphylococcus aureus. The experiment in a line: Antibacterial activity against vancomycin-resistant Staphylococcus aureus after 20 hrs by broth microdilution method. Format: functional. A digest of the protocol: as §1
The subject of data set [3] is Staphylococcus aureus. The experiment in a line: Antibacterial activity against Staphylococcus aureus ATCC 6538P after 20 hrs by broth microdilution method. Format: functional. Put shortly: (§2)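 Strains are grown on Müller-Hinton agar at 37 °C for 24 h, then in Müller-Hinton broth at 37 °C for 24 h. Mid-log cells at an initial 600 nm absorbance of 0.001 are exposed to two-fold serial dilutions from 0.01 to 128 µg/mL, in duplicate. Samples are dissolved in 5% DMSO/H2O, giving final DMSO below 0.5% in wells and matched in controls. Methicillin is the reference. MIC is read after 20 h at 37 °C with gentle shaking.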

In a further data set the test system is Klebsiella pneumoniae. Kind of data set: Antibacterial activity against Klebsiella pneumoniae ATCC 10031 at 128 ug/ml after 20 hrs by broth microdilution method. Format: functional, organism-based. A digest of the protocol:
as §2

The test system of the next data set is Escherichia coli. The experiment in a line: Antibacterial activity against Escherichia coli KCTC 1923 at 128 ug/ml after 20 hrs by broth microdilution method. Type of data set: functional, organism-based.
The nature of data set [4]: Cytotoxicity against human BG02 cells at 40 uM. Format: cell-based. Conditions: bg02, 40 µM. Put shortly: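 Growth inhibition of human embryonic stem cells (BG02) was tracked by real-time cell electronic sensing (RT-CES) in a 96-well format, with each compound tested at 40 µM.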
The test system of data set [5] is Staphylococcus aureus. The experiment in a line: Antibacterial activity against Staphylococcus aureus ATCC 6538P up to 128 ug/ml after 20 hrs by broth microdilution method. Type of data set: functional, organism-based. A digest of the protocol: as §2
Data set [6] has as its system Staphylococcus aureus. Kind of data set: Antibacterial activity against vancomycin-resistant Staphylococcus aureus up to 128 ug/ml after 20 hrs by broth microdilution method. Type of data set: functional, organism-based. Put shortly:
as §1

Data set [7] concerns Staphylococcus aureus. The experiment in a line: Antibacterial activity against methicillin-resistant Staphylococcus aureus ATCC 33591 up to 128 ug/ml after 20 hrs by broth microdilution method. Type of data set: functional, organism-based. A digest of the protocol:
as §1

Structures are written as SMILES. In brackets after ≈: the same amount, converted by molar mass. Activity calls are given as the source filed them. No cut-off for these calls is given here.

Take `C=C1CC[C@@H]2[C@](C)(CCC[C@@]2(C)/C=C/C=C(C)C)[C@H]1CC(=O)O` (relative stereo): the MIC in the data set with Staphylococcus aureus [1] came to 64 µg/mL (≈ 202 µM); against Staphylococcus aureus [2], 64 µg/mL (≈ 202 µM); against Staphylococcus aureus [3] it was 32 µg/mL (≈ 101 µM). Besides, the outcome in the data set on Klebsiella pneumoniae and with Escherichia coli was inactive. In addition, the Activity entry in data set [4] is “Non-toxic”.

Turning to `C=C1CC[C@@H]2[C@](C)(CCC[C@@]2(C)/C=C/C=C(C)C)[C@H]1CC(=O)NCCS(=O)(=O)O` (relative stereo), the outcome in the data set on Klebsiella pneumoniae, in the data set on Staphylococcus aureus [5], with Escherichia coli, in the data set on Staphylococcus aureus [6] and in the data set on Staphylococcus aureus [7] was inactive. Further, the Activity entry in [4] is reported as “Non-toxic”.

Regarding `C=C1CC[C@@H]2[C@](C)(CCC[C@@]2(C)/C=C/C(O)C(C)(C)O)[C@H]1CC(=O)NCCS(=O)(=O)O` (relative stereo), the outcome in the data set with Klebsiella pneumoniae, in the data set on Staphylococcus aureus [5], in the data set on Escherichia coli, with Staphylococcus aureus [6] and in the data set on Staphylococcus aureus [7] was inactive. Further, the Activity result in data set [4] is given as “Non-toxic”.

A word on the MIC: it is the lowest concentration that inhibits growth of the organism. Read a low MIC as a more susceptible organism.

The record behind these values is ChEMBL document CHEMBL2062382, “Bicyclic C21 terpenoids from the marine sponge Clathria compressa” (J Nat Prod, 2012).
